SIAE inh: inhibitors of human sialic acid acetylesterase SIAE; Q9HAT2; 370,000 tested, 0.69% active; inhibition, % at 9.66 µM; SIAE FP-Rh probe binding, fluorescence polarization;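 active = inhibition above a cutoff: mean of compounds within the control limits plus 3 SD of those, cut at about 17% in these data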;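 also: 0% = plate median of compound wells and 100% = probe without SIAE protein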
ABHD4 inh: inhibits mouse alpha/beta hydrolase domain 4; purified mABHD4, FP-Rh probe fluorescence polarization; 370,000 tested, 0.54% active; Q8VD66; inhibition, % at 8.92 µM; AID 720543;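 active = inhibition exceeding the mean over every tested compound plus 3 SD, cut at about 30% in these data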;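 also: 0% = plate median of compound wells and 100% = S159A mutant with DMSO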
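Doses – 8.92 µM, single dose · Material – wild-type mouse ABHD4 protein · Replication – single well per compound (singlicate) · Measure – percent inhibition of probe binding, normalized to plate controls · Schedule – 45 min compound pre-incubation plus 60 min probe step, 25 °C · Detection – fluorescence polarization with parallel and perpendicular emission, 525/598 nm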
PRMT1 FP inh: inhibitors of human PRMT1; recombinant PRMT1, activity-based probe fluorescence polarization; 370,000 tested, 1.3% active; AID 652257; inhibition, % at 2.79 µM; Q99873;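 active = inhibition above about 21% made by adding two undisclosed values, limit read from the data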
HTRA1 inhibitor: blocks human HTRA1 serine peptidase; Q92743; recombinant HTRA1, FP-rhodamine activity-based probe, fluorescence polarization; inhibition, % at 5.96 µM; 340,000 tested, 0.5% active; in the data active = inhibition above about 36%;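 also: 0% = enzyme with DMSO and 100% = wells lacking enzyme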
Target sequence (Q92743 whole entry, looked up): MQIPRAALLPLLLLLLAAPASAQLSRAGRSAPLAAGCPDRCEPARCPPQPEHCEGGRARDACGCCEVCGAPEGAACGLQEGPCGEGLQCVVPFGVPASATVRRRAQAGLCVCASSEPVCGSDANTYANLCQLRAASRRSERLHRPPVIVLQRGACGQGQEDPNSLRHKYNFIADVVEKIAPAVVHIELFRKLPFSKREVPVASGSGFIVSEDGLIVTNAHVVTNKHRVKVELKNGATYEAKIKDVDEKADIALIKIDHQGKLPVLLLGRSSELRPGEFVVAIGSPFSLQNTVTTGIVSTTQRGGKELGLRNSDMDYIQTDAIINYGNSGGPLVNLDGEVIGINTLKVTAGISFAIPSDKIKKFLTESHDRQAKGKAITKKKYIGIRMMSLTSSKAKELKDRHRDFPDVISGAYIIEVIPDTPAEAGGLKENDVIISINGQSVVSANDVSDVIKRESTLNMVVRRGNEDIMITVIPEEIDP
TCR-CD3 inh: human TCR-CD3 binding inhibition. inhibition, % at 9.4 µM. AID 651800. 360,000 tested, 0.37% active. TAMRA-labeled TCR probe fluorescence, biochemical; in the data active = inhibition above about 19%;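 also: recombinant mutant TCR 2C K166C tagged with TAMRA read by polarization; 0% = receptor in buffer alone and 100% = receptor with positive control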
SIAE inh conf: human SIAE inhibition, confirmation. shares compounds with SIAE inh. SIAE FP-Rh activity-based probe, fluorescence polarization. 2,300 tested, 13% active. inhibition, % at 9.66 µM;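 active = mean inhibition of the replicates above the hit cutoff set in the primary screen, cut at about 17% in these data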;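 also: 0% = SIAE with DMSO and probe and 100% = probe without SIAE; inhibitors lower polarization as more probe stays unbound to SIAE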
The depositor's hits bear a star; · = no result given. Shown are actives, neighbours in structure and some others; about 2.5% of the full set was active somewhere.

SMILES	SIAE inh	ABHD4 inh	PRMT1 FP inh	HTRA1 inhibitor	TCR-CD3 inh	SIAE inh conf
CCC/C=C1/CCCOC(C(=O)NCc2ccccn2)(C(F)(F)F)C1 (centres undefined)	3	8	1	-4	5	·
CCCC1CCC2(CCC(=O)N2CCSc2ccccc2)CC1 (centres undefined)	0	1	-4	·	·	·
Nc1ccc(-c2n[nH]c(=O)c3ccccc23)cc1N	19*	-2	4	-23	6	7
COc1ccccc1CNc1nc(NCc2ccccc2OC)c2sccc2n1	20*	15	-3	·	-7	13
C=C(C)[C@@H]1CC2=C(OC)C(CC=C(C)C)(CC=C(C)C)C(=O)C(C(=O)c3ccccc3)=C2O1	-3	-10	2	·	·	·
CCOC(=O)CCC(=O)N1CCOCCN(C(=O)CCC(=O)OCC)CCOCC1	19*	4	0	0	8	6
O=C(CSc1ccccc1C(=O)O)Nc1ccc2c(c1)OCO2	-3	-2	0	-5	-1	·
CCOc1ccccc1C(=O)N1CCC(Oc2cccnc2)CC1	3	1	2	·	·	·
COC(=O)[C@]12C[C@H](CC(=O)NCCCN3CCCC3=O)C(=O)N(Cc3ccccc3)C1=C[C@H](C(C)C)O[C@@H]2C1CC1	20*	3	-1	·	7	-3
O=C(Nc1ccc(OC(F)F)c(Cl)c1)Nc1ccc2c(c1)OCO2	3	5	1	12	2	·
COc1cccc(-c2cc(CNC(=O)[C@H]3O[C@@H](n4ccc(=O)[nH]c4=O)[C@H](O)[C@@H]3O)no2)c1	75*	6	-2	·	7	68*
COCCNC(=O)c1nc2ccccc2s1	19*	0	-2	4	-1	-2
CC(C)=C1C2CCC1C(C(=O)NCCc1ccccc1)C2C(=O)O (centres undefined)	21*	0	-2	2	5	-2
COc1ccccc1C(=O)N1CCN(C(=O)[C@@H](Cc2ccccc2)NC(=O)[C@H]2O[C@@H](n3cnc(C(N)=O)n3)[C@H](O)[C@@H]2O)CC1	11	-2	6	·	1	·
COc1cc(CNC(=O)c2cc(C(=O)NCc3cc(OC)cc(OC)c3)n(C)n2)cc(OC)c1	20*	1	-1	-18	-3	-5
CC(C)NCC(=O)NC12CC3CC(CC(C3)C1)C2	21*	-5	-1	1	-5	8
CCOC(=O)CNC(=O)CSc1nnc(C)c(=O)[nH]1	2	6	-2	4	14	·
CC1CCCN(c2nc3c(c(=O)[nH]c(=O)n3C)n2CCCc2ccccc2)C1 (centres undefined)	18*	2	-3	-3	5	5
CCOc1ccc(NC(=O)CN2CCCN(c3ccc(OC)cc3)CC2)cc1	3	5	4	·	·	·
CN(C)S(=O)(=O)c1ccc(SCC(=O)N2CC(=O)Nc3ccccc32)nc1	17*	2	1	7	-4	-3
Cc1cc(C)cc(-n2c(SCC(=O)NCc3ccc4c(c3)OCO4)nc3ccccc3c2=O)c1	-5	1	3	-8	10	·
COc1ccc(S(=O)(=O)N(C)C[C@H]2Oc3ccc(NC(=O)CCC(F)(F)F)cc3C(=O)N([C@H](C)CO)C[C@@H]2C)cc1	2	11	4	-2	8	·
COc1ccc(C2CC(=O)Nc3ccccc3S2(=O)=O)cc1OC (centres undefined)	18*	9	5	2	-1	0
CC(=O)c1ccc(OC(=O)CCN2c3ccccc3Sc3ccccc32)cc1	19*	-5	-1	35	2	-3
O=C(NCC1CC1)c1ccc(Nc2nc3ccc(Br)cc3[nH]2)cc1	25*	23	1	-11	4	7
O=C1NC(=Nc2ccc3ccccc3c2)S/C1=C/c1ccco1	32*	6	2	-6	-4	-3
C=CCOc1ccc(C(=O)/C=C2/C(=O)Nc3ccccc32)cc1	-1	8	-5	-10	2	·
Cc1ccccc1NC(=O)Cc1nc(COC(=O)CC(C)c2ccccc2)cs1 (centres undefined)	-7	12	6	0	-2	·
O=C(Nc1ccc(F)cc1)N1CCCCCC1	18*	-5	-1	3	-4	-2

Compound activity: PubChem, The Scripps Research Institute Molecular Screening Center
